# Reference: paper PMC3304489 (Biochemical Journal, 2012)
# Test system: MALT1
# Assay: Effect of buffer additives on MALT1 activity
# Format: biochemical, human
# Settings: 50 mM Hepes, 100 mM NaCl, 0.9 M sodium citrate, pH 7.5, supplemented with additive (Figure 2C and results not shown)
# In short: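 Recombinant human MALT1, expressed in E. coli and Ni-NTA purified, used as full-length (150 nM) and as His-tagged catalytic domain (residues 329–566, 4 μM). Each was assayed in 50 mM Hepes, 100 mM NaCl, 0.9 M sodium citrate (pH 7.5) with the indicated additives. Experiments were repeated three times, and mean ± S.E.M. is reported.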
row,SMILES,effect of buffer additive on the activity of MALT1 (in words)
1,"O[C@@H](CS)[C@@H](O)CS (racemic) [DTT, dithiothreitol]",activity was enhanced
2,"c1cnc2c(c1)ccc1cccnc12 [1,10-phenanthroline]",no substantial effect
3,[Ca+2].[Cl-].[Cl-] [CaCl2],no substantial effect
4,O=C(O)CN(CCN(CC(=O)O)CC(=O)O)CC(=O)O [EDTA],no substantial effect
